Columns and labels:
[1] = biological target: Histamine H1 receptor (Cavia porcellus) (UniProt P31389); assay: Antagonist activity at histamine H1 receptor in guinea pig ileum assessed as inhibition of histamine-induced smooth muscle spasm at 0.2 mg/mL after 3 mins (reference value: 1.27 +/- 5.65%); format: tissue-based; design: scale not given: the % may be the effect or the level left
Mus musculus [2] = assay: Toxicity in mouse assessed as effect on pentobarbital sodium-induced hypnotic effect measured as loss of righting reflex latency at 1 mg/kg pretreated for 30 mins prior to pentobarbital sodium-challenge; format: organism-based; design: dose 1 mg/kg; settings: in vivo
Method in brief: (§1)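 Mice, 10 per group. Groups: saline, pentobarbital alone, pentobarbital plus desloratadine 1 mg/kg, pentobarbital plus test agent at 0.05 or 0.2 mg/kg. 30 min after dosing, 1% pentobarbital sodium given i.p. at 100 mg/kg (10 mL/kg). Latency to loss of righting reflex and time to its recovery recorded, in min.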

[3] = biological target: Histamine H1 receptor (Cavia porcellus) (UniProt P31389); assay: Antagonist activity at histamine H1 receptor in guinea pig ileum assessed as inhibition of histamine-induced smooth muscle contraction at 0.2 mg/mL after 3 mins (reference value: 3.37 +/- 1.05 g); format: tissue-based
Cavia porcellus [4] = assay: Antiasthamatic activity in histamine-induced guinea pig asthma model assessed as prolongation of asthmogenic latent period at 1 mg/kg, ig pretreated for 60 mins prior to histamine-challenge (reference value: 127.10 +/- 40.46 seconds); format: functional; settings: route intragastric
Mus musculus [5] = assay: Toxicity in mouse assessed as effect on pentobarbital sodium-induced hypnotic effect measured as recovery of righting reflex at 1 mg/kg pretreated for 30 mins prior to pentobarbital sodium-challenge; format: organism-based; design: dose 1 mg/kg; settings: in vivo; method in brief: as §1
Cavia porcellus [6] = assay: Antiasthamatic activity in histamine-induced guinea pig asthma model assessed as prolongation of asthmogenic latent period at 0.01 mg/kg, ig pretreated for 60 mins prior to histamine-challenge (reference value: 127.10 +/- 40.46 seconds); format: functional; settings: route intragastric
Mus musculus [7] = assay: Toxicity in mouse assessed as salivation at 0.05 to 0.2 mg/kg measured for 7 days; format: organism-based; design: dose 0.05-0.2 mg/kg; settings: in vivo, 168 h
Method in brief: (§2)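 Groups of 10 received saline 10 mL/kg, desloratadine 1 mg/kg, or compound at a low dose (0.05 mg/kg) or high dose (0.2 mg/kg), all at a dosing volume of 10 mL/kg. Over the following seven days, mental state, body activity and abnormal signs were observed: sleep, excitement, irritability, convulsion, salivation and muscle tremor.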

Mus musculus [8] = assay: Toxicity in mouse assessed as effect on pentobarbital sodium-induced hypnotic effect measured as recovery of righting reflex at 50 mg/kg pretreated for 30 mins prior to pentobarbital sodium-challenge; format: organism-based; design: dose 50 mg/kg; settings: in vivo
Mus musculus [9] = assay: Toxicity in mouse assessed as effect on pentobarbital sodium-induced hypnotic effect measured as loss of righting reflex latency at 50 mg/kg pretreated for 30 mins prior to pentobarbital sodium-challenge; format: organism-based; design: dose 50 mg/kg; settings: in vivo
Mus musculus [10] = assay: Toxicity in mouse assessed as excitement at 0.05 to 0.2 mg/kg measured for 7 days; format: organism-based; design: dose 0.05-0.2 mg/kg; settings: in vivo, 168 h; method in brief: as §2
Ileum [11] = assay: Toxicity in guinea pig ileum assessed as effect on acetylcholine-induced smooth muscle contraction at 2 ug/mL after 3 mins (reference value: 5.17 +/- 0.36 g); format: tissue-based, Cavia porcellus
Mus musculus [12] = assay: Toxicity in mouse assessed as muscle tremor at 0.05 to 0.2 mg/kg measured for 7 days; format: organism-based, Muscle tissue; design: dose 0.05-0.2 mg/kg; settings: in vivo, 168 h; method in brief: as §2
Mus musculus [13] = assay: Toxicity in mouse assessed as convulsion at 0.05 to 0.2 mg/kg measured for 7 days; format: organism-based; design: dose 0.05-0.2 mg/kg; settings: in vivo, 168 h; method in brief: as §2
Mus musculus [14] = assay: Toxicity in mouse assessed as change in body activity at 0.05 to 0.2 mg/kg measured for 7 days; format: organism-based; design: dose 0.05-0.2 mg/kg; settings: in vivo, 168 h; method in brief: as §2
Ileum [15] = assay: Toxicity in guinea pig ileum assessed as effect on acetylcholine-induced smooth muscle spasm at 1.4 ug/mL after 3 mins (reference value: 1.31 +/- 3.66%); format: tissue-based, Cavia porcellus; settings: in vivo
Mus musculus [16] = assay: Toxicity in mouse assessed as effect on pentobarbital sodium-induced hypnotic effect measured as loss of righting reflex latency at 200 mg/kg pretreated for 30 mins prior to pentobarbital sodium-challenge; format: organism-based; design: dose 200 mg/kg; settings: in vivo
Ileum [17] = assay: Toxicity in guinea pig ileum assessed as effect on acetylcholine-induced smooth muscle contraction at 1.4 ug/mL after 3 mins (reference value: 5.17 +/- 0.36 g); format: tissue-based, Cavia porcellus
Mus musculus [18] = assay: Toxicity in mouse assessed as effect on pentobarbital sodium-induced hypnotic effect measured as recovery of righting reflex at 100 mg/kg pretreated for 30 mins prior to pentobarbital sodium-challenge; format: organism-based; design: dose 100 mg/kg; settings: in vivo
Mus musculus [19] = assay: Toxicity in mouse assessed as change in mental state at 0.05 to 0.2 mg/kg measured for 7 days; format: organism-based; design: dose 0.05-0.2 mg/kg; settings: in vivo, 168 h; method in brief: as §2
Ileum [20] = assay: Toxicity in guinea pig ileum assessed as effect on acetylcholine-induced smooth muscle spasm at 2 ug/mL after 3 mins (reference value: 1.31 +/- 3.66%); format: tissue-based, Cavia porcellus; settings: in vivo
Mus musculus [21] = assay: Toxicity in mouse assessed as sleep abnormality at 0.05 to 0.2 mg/kg measured for 7 days; format: organism-based; design: dose 0.05-0.2 mg/kg; settings: in vivo, 168 h; method in brief: as §2
Mus musculus [22] = assay: Toxicity in mouse assessed as irritability at 0.05 to 0.2 mg/kg measured for 7 days; format: organism-based; design: dose 0.05-0.2 mg/kg; settings: in vivo, 168 h; method in brief: as §2
Ileum [23] = assay: Toxicity in guinea pig ileum assessed as effect on acetylcholine-induced smooth muscle contraction at 0.6 ug/mL after 3 mins (reference value: 5.17 +/- 0.36 g); format: tissue-based, Cavia porcellus
Ileum [24] = assay: Toxicity in guinea pig ileum assessed as effect on acetylcholine-induced smooth muscle spasm at 0.6 ug/mL after 3 mins (reference value: 1.31 +/- 3.66%); format: tissue-based, Cavia porcellus; settings: in vivo
Ileum [25] = assay: Toxicity in guinea pig ileum assessed as effect on acetylcholine-induced smooth muscle spasm at 0.2 ug/mL after 3 mins (reference value: 1.31 +/- 3.66%); format: tissue-based, Cavia porcellus; settings: in vivo
Ileum [26] = assay: Toxicity in guinea pig ileum assessed as effect on acetylcholine-induced smooth muscle contraction at 0.2 ug/mL after 3 mins (reference value: 5.17 +/- 0.36 g); format: tissue-based, Cavia porcellus
Ileum [27] = assay: Toxicity in guinea pig ileum assessed as effect on acetylcholine-induced smooth muscle contraction at 0.1 ug/mL after 3 mins (reference value: 5.17 +/- 0.36 g); format: tissue-based, Cavia porcellus
Ileum [28] = assay: Toxicity in guinea pig ileum assessed as effect on acetylcholine-induced smooth muscle spasm at 0.1 ug/mL after 3 mins (reference value: 1.31 +/- 3.66%); format: tissue-based, Cavia porcellus; settings: in vivo

Chain of Histamine H1 receptor (Cavia porcellus) (P31389 whole entry): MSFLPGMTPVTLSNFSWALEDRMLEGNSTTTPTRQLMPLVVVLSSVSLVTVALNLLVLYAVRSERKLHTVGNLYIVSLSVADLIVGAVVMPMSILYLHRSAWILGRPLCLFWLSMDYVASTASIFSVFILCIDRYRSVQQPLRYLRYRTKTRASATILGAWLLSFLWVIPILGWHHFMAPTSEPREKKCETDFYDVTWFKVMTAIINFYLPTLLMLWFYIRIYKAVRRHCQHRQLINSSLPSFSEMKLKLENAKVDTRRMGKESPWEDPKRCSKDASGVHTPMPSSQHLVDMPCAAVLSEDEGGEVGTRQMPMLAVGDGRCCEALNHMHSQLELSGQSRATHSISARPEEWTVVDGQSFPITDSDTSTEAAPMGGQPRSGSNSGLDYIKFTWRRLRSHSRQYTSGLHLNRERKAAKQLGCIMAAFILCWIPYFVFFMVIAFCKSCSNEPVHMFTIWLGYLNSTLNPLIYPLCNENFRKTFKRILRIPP

Row | SMILES | Activity [1] [%] | Activity [3] [g] | Time (Cavia porcellus [6]) [s] | Activity (Mus musculus [7]) | Time (Mus musculus [8]) [min] | Time (Mus musculus [9]) [min] | Activity (Mus musculus [10]) | Activity (Mus musculus [12]) | Activity (Mus musculus [13]) | Activity (Mus musculus [14]) | Time (Mus musculus [16]) [min] | Time (Mus musculus [18]) [min] | Activity (Mus musculus [19]) | Activity (Mus musculus [21]) | Activity (Mus musculus [22]) | also measured
1 | Clc1ccc2c(c1)CCc1cccnc1C2=C1CCNCC1 [DESLORATADINE] | 49.1 | 1.67 | – | – | – | – | – | – | – | – | – | – | – | – | – | Time (Mus musculus [2]): 2.23 min; Time (Cavia porcellus [4]): 278.2 s; Time (Mus musculus [5]): 93 min
2 | OC1CCC(N2CCC(=C3c4ccc(Cl)cc4CCc4cccnc43)CC2)CC1 (stereo not given) | 13 | 2.93 | 222 | – | – | – | – | – | – | – | – | – | – | – | – | –
3 | Clc1ccc2c(c1)CCc1cccnc1C2=C1CCN(C2CCC(Cl)CC2)CC1 (stereo not given) | 61.1 | 1.29 | 325.2 | Non-toxic | 82 | 1.61 | Non-toxic | Non-toxic | Non-toxic | Non-toxic | 1.62 | 103 | Non-toxic | Non-toxic | Non-toxic | Activity (Ileum [11]): 4.4 g; Activity (Ileum [15]): 61.39%; Activity (Ileum [17]): 5.59 g; Activity (Ileum [20]): 70.61%
4 | ClCCCN1CCC(=C2c3ccc(Cl)cc3CCc3cccnc32)CC1 | 43 | 1.81 | 256.9 | Non-toxic | 97 | 1.48 | Non-toxic | Non-toxic | Non-toxic | Non-toxic | 1.58 | 120 | Non-toxic | Non-toxic | Non-toxic | Activity (Ileum [23]): 8.56 g; Activity (Ileum [24]): 47.21%; Activity (Ileum [15]): 69.51%; Activity (Ileum [17]): 5.68 g
5 | NCCCN1CCC(=C2c3ccc(Cl)cc3CCc3cccnc32)CC1 | 26 | 2.36 | 182.8 | – | – | – | – | – | – | – | – | – | – | – | – | –
6 | CN(C)CCCN1CCC(=C2c3ccc(Cl)cc3CCc3cccnc32)CC1 | 30.4 | 2.66 | 212.8 | – | – | – | – | – | – | – | – | – | – | – | – | –
7 | Clc1ccc2c(c1)CCc1cccnc1C2=C1CCN(C2CCCCC2)CC1 | 29.4 | 2.57 | 250.3 | – | – | – | – | – | – | – | – | – | – | – | – | –
8 | CCCN1CCC(=C2c3ccc(Cl)cc3CCc3cccnc32)CC1 | 42.5 | 1.8 | 255.1 | Non-toxic | 76 | 1.47 | Non-toxic | Non-toxic | Non-toxic | Non-toxic | 1.61 | 99 | Non-toxic | Non-toxic | Non-toxic | Activity (Ileum [25]): 56.14%; Activity (Ileum [23]): 4.38 g; Activity (Ileum [24]): 73.09%; Activity (Ileum [26]): 7.51 g
9 | O=C1c2ccccc2C(=O)N1CCCN1CCC(=C2c3ccc(Cl)cc3CCc3cccnc32)CC1 | 26.6 | 2.71 | 247.9 | – | – | – | – | – | – | – | – | – | – | – | – | –
10 | OCCCN1CCC(=C2c3ccc(Cl)cc3CCc3cccnc32)CC1 | 45.2 | 1.73 | 221.9 | Non-toxic | 76 | 1.54 | Non-toxic | Non-toxic | Non-toxic | Non-toxic | 1.46 | 100 | Non-toxic | Non-toxic | Non-toxic | Activity (Ileum [11]): 6.04 g; Activity (Ileum [15]): 58.27%; Activity (Ileum [17]): 6.72 g; Activity (Ileum [20]): 67.06%
11 | FCCCN1CCC(=C2c3ccc(Cl)cc3CCc3cccnc32)CC1 | 48.7 | 1.74 | 269.4 | Non-toxic | 98 | 1.47 | Non-toxic | Non-toxic | Non-toxic | Non-toxic | 1.45 | 123 | Non-toxic | Non-toxic | Non-toxic | Activity (Ileum [25]): 54.35%; Activity (Ileum [23]): 6.58 g; Activity (Ileum [24]): 62.47%; Activity (Ileum [26]): 9.11 g
12 | CN1[C@@H]2CC[C@H]1CC(OC(=O)[C@H](CO)c1ccccc1)C2 (stereo partly drawn) [ENDO-ATROPINE] | – | – | – | – | – | – | – | – | – | – | – | – | – | – | – | Activity (Ileum [27]): 3.47 g; Activity (Ileum [28]): 74.9%
13 | Clc1ccc2c(c1)CCc1cccnc1C2=C1CCN(C2CC=CCC2)CC1 (stereo not given) | 28.3 | 2.38 | 262.7 | – | – | – | – | – | – | – | – | – | – | – | – | –
